# Screening data from PubChem BioAssay.
# NR2E3 ag-1: NR2E3 agonists in two-hybrid cells, primary screen, cell-based, luminescence, CHO-S, Gal4-NCOR/VP16-NR2E3 | luciferase | inhibition of corepressor binding, % at 3.98 µM | actives 0.35% (n = 360,000);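 active means inhibition above the mean of all tested compounds plus 3 SD, cut at about 70% in these data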;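 further: 0% = DMSO with NR2E3 transfected cells and 100% = cells lacking NR2E3 construct; higher means lower luciferase signal from less NR2E3 corepressor binding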
# GASC-1 inh: inhibitors of GASC-1 histone demethylase, primary screen, biochemical, fluorescence, DELFIA europium. GST-JMJD2C(1-420) H3K9me3 demethylation. inhibition, % at 2.35 µM. actives 0.069% (n = 330,000). AID 2099, 2009;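 active means more than half of a compound's replicate wells show inhibition beyond 50%, single wells judged on their own value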;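 further: signal counts dimethyl H3K9 product captured on neutravidin plate; 0% = median of DMSO wells and 100% = 0.3 times that DMSO median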
# Furin inhibitor: human furin inhibitors, primary screen, biochemical, fluorescence intensity; P09958; purified furin, fluorogenic substrate cleavage; inhibition, % at 20 µM or 30 µM; actives 0.061% (n = 220,000); AID 463115, 2010; in the data active means inhibition above about 25%
# Target sequence (P09958 108-714 limits assumed): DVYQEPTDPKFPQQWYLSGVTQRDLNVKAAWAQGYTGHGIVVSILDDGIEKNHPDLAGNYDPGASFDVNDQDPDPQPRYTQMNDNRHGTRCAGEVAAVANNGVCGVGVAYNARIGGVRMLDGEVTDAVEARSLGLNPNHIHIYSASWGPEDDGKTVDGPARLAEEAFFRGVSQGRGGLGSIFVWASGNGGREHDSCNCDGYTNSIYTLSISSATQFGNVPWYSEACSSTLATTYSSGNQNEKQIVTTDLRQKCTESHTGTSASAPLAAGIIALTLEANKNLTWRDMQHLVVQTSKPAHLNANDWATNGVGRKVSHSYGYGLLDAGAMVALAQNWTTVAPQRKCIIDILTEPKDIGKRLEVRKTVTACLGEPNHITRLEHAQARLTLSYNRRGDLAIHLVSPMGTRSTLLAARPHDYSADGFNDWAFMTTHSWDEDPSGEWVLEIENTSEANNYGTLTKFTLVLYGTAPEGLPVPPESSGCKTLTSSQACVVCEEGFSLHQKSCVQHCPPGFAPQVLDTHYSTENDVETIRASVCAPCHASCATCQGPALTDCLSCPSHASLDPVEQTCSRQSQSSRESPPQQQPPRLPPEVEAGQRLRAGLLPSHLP
# EP2 mod: EP2 receptor modulators, cAMP readout, primary screen, cell-based, HTRF cAMP, PGE2 stimulation | EP2-expressing cells, cAMP HTRF FRET, PGE2 co-stimulation | induction, % at 25 µM | actives 0.83% (n = 260,000) | AID 940, 2007;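 active means compounds whose cAMP rise, as percent of the full-agonist control response, exceeds 60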;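 further: rat C6 glioma line stably carrying human EP2 under a CMV promoter; the protocol text gives 20 µM as final concentration; 100% = response of wells given 1 µM PGE2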
# EP2 antag: human EP2 receptor antagonists, primary screen, TR-FRET cAMP, C6 glioma cells; Prostaglandin E2 receptor EP2 subtype (Homo sapiens), P43116; C6 glioma cells expressing human EP2; cells stimulated with saturating PGE2; inhibition, % at 25 µM; actives 0.52% (n = 260,000); AID 1422, 2008;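 active means percent inhibition above 40 after rounding to a whole number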;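 further: rat C6 glioma host cells with rolipram phosphodiesterase inhibitor present; the protocol text gives 20 µM as final concentration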
# NR2E3 ag-2: inhibitors of NR2E3-RetCOR corepressor binding, primary screen, NR2E3 agonist project, biochemical, TR-FRET, GST-NR2E3, biotin-RetCOR; Photoreceptor-specific nuclear receptor (Homo sapiens), Q9Y5X4; 1536-well; inhibition of corepressor binding, % at 4.78 µM; actives 0.12% (n = 320,000); AID 2300, 2010;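 active means percent inhibition above the cutoff of mean plus 3 SD of all tested compounds, set per screening campaign, cut at about 20% in these data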;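 further: 0% = DMSO wells and 100% = biotin wells as full block of FRET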
#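 Assay system: NR2E3–RetCOR corepressor complex. Quantity: 1.35 nM GST-NR2E3. Buffer or medium: pH 7.5 Tris-based buffer. Reagent: biotinylated RetCOR corepressor at 7 nM final. Schedule: 5 h at 4 °C. Detection: TR-FRET, emission read at 617 and 671 nm. Replicates: one well per compound, singlicate testing.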
# An asterisk follows results filed as active; ? = inconclusive; . = not tested or not shown; + = active, no number; ! = a repeat was not active. Only some compounds are listed: those with a hit (about 1.3% of all), similar ones and a draw of the others.
SMILES,NR2E3 ag-1,GASC-1 inh,Furin inhibitor,EP2 mod,EP2 antag,NR2E3 ag-2
O=C(NCc1cccnc1)c1cc(C(=O)C2CC2)c[nH]1,-1,4,-29,-10,3,1
COc1ccc(-c2nc3ccc(C)cn3c2NCC2CCCO2)c(OC)c1 (stereo unspecified),.,.,.,-20,9,.
N=C(N)S[C@@H]1c2ccccc2-c2cc([N+](=O)[O-])ccc21,.,.,.,-51,48*,.
COc1ccc2c(c1)c1ccc3c(c1n2C)C(=O)C=CC3=O,-1,.,-13,-36,62*,.
COc1ccc(CCC(=O)NC2CCCc3c2cnn3-c2ccc(F)cc2)cc1 (stereo unspecified),.,.,.,-101,17,.
COCCn1c(SCc2ccc(F)cc2)nc2ccccc2c1=O,-22,-14,.,.,.,1
Cn1c(=O)n(Cc2ccccc2Cl)c2ccccc21,-29,-1,-30,61*,10,0
O=C(N1CCOCC1)N1CCc2nc(N3CCOCC3)[nH]c(=O)c2C1,.,.,.,-33,8,.
COc1ccc(NC(=O)N(C)C[C@H]2Oc3ccc(NC(=O)Cn4cnnn4)cc3C(=O)N([C@H](C)CO)C[C@@H]2C)cc1,-7,10,.,.,.,.
Cc1[nH]c2ccccc2c1-c1cc(-c2cc(-c3c(C)[nH]c4ccccc34)on2)no1,.,.,.,-23,47*,.
Cc1nc2c(-c3cccs3)c(C)nn2c(NCCN(C)C)c1C,.,.,.,-17,.,.
C[C@@H]1C[C@H](C)CN(S(=O)(=O)c2cc(Cl)c(Oc3ccc([N+](=O)[O-])cc3Cl)c(Cl)c2)C1,.,.,.,13,44*,.
CC(=O)Nc1cccc(Cn2cccn2)c1,.,?,5,14,9,.
COc1cc(C2C(C(=O)c3ccc(C)o3)=C(O)C(=O)N2c2cc(C)on2)cc(OC)c1OC (stereo unspecified),-3,5,.,.,.,-2
CC(C)Sc1nc2c(c(=O)n(C)c(=O)n2C)n1Cc1ccccc1Cl,.,.,.,62*,4,.
O=C(Nc1ccc(NC(=O)c2cc3ccccc3oc2=O)cc1)c1ccco1,.,.,.,1,12,.
O=C1/C(=C/c2cccnc2)Sc2ccccc21,-17,5,-4,-34,49*,3
CCOc1cc(C2CC(=O)Nc3cc(C)c(C)cc32)ccc1O (stereo unspecified),14,-7,-13,64*,6,-1
Cc1cc(/C=c2\sc3nc4ccccc4n3c2=O)c(C)n1-c1ccc(C(=O)O)cc1,-32,8,-5,-46,32,.
Cc1ccc(S(=O)(=O)NCC(=O)NCc2ccncc2)cc1,-5,-7,-24,33,8,-2
O=C(O)CNC(=O)[C@H]1NC(C(F)(F)F)(C(F)(F)F)OC1(C(F)(F)F)C(F)(F)F,.,.,.,25,42*,.
O=C(NCc1ccc(F)cc1)C(=O)Nc1ccc2c(c1)OCO2,.,.,.,8,6,.
CC(C)NC(=O)C1(N2C(=O)c3ccccc3C2=O)CCCC1,2,.,.,.,.,.
Cc1sc2nc(SCc3ccc(C(=O)O)cc3)n(Cc3ccco3)c(=O)c2c1C,-36,4,-9,82*,6,3
Cc1cc(-c2cncnc2C2CCN(C(=O)CCn3nc(C)cc3C)CC2)on1,.,.,.,9,.,.
O=S1(=O)CC2NC(=S)N(c3cccc(Br)c3)C2C1 (stereo unspecified),3,-2,-19,70*,6,-1
COC(=O)[C@H]1CN(C(=O)CCn2nc(C)cc2C)C[C@@H]1c1ccc(F)cc1,.,.,.,-3,.,.
Cn1c(=O)c2[nH]c(CCCCc3nc4ccccc4[nH]3)nc2n(C)c1=O,-16,.,.,-1,41*,.
